# Experimental data gathered from unrelated publications.
# Protocols differ between the studies behind these lines.
# CDK7 with cyclin H: Cyclin-dependent kinase 7, with cyclin H (CDK7, Homo sapiens, UniProt P50613)
# CDK7: Cyclin-dependent kinase 7 (CDK7, Homo sapiens, UniProt P50613)
Compound,target,test,conditions,quantity,value
CNC(=O)c1cc(Oc2ccc(NC(=O)Nc3ccc(Cl)c(C(F)(F)F)c3)cc2)ccn1,CDK7 with cyclin H,"enzyme activity, inhibitor",10 µM,inhibition,-36%
COC(=O)[C@H]1[C@H]2C[C@@H]3c4[nH]c5cc(OC)ccc5c4CCN3C[C@H]2C[C@@H](OC(=O)c2cc(OC)c(OC)c(OC)c2)[C@@H]1OC,CDK7 with cyclin H,"enzyme activity, inhibitor, ADP detection",10 µM,inhibition,-37.8%
CN(C)C(=O)Cn1cc(-c2nc([C@@](C)(c3ccc(-c4cnc(N)nc4)cc3)C3CC3)no2)cn1,CDK7,"cell-free assay, competition with immobilised ligand",1 µM,remaining binding,59%
CC(C)(O)[C@H]1CC[C@H](Nc2ccc3ncc(-c4cccc(C(F)(F)F)c4)n3n2)CC1,CDK7 with cyclin H,"enzyme activity, inhibitor",1 µM,remaining activity,96.6%
CC(C)(C)c1nc2c(s1)c1nc(N)ncc1c1ccc(NS(=O)(=O)c3c(F)cccc3F)c(F)c12,CDK7 with cyclin H,"enzyme activity, inhibitor, radiometric",1 µM,remaining activity,123%
C=C1CC[C@@H]2[C@](C)(CO)[C@H](O)CC[C@@]2(C)[C@@H]1CCC1=CCOC1=O,CDK7 with cyclin H,"enzyme activity, inhibitor, ADP detection",10 µM,inhibition,22.8%
Cc1sc(C(=O)NC2COC2)cc1-n1cc(NC(=O)Nc2c(F)cccc2Cl)cn1,CDK7 with cyclin H,"enzyme activity, inhibitor",10 µM,remaining activity,103%
COc1cc(Nc2c(C#N)cnc3cc(OCCCN4CCN(C)CC4)c(OC)cc23)c(Cl)cc1Cl,CDK7 with cyclin H,cell-free assay,0.5 µM,remaining signal,113%
COc1ccc(-c2coc3cc(O)cc(O)c3c2=O)cc1,CDK7 with cyclin H,"enzyme activity, inhibitor, ADP detection",10 µM,inhibition,41.3%
C[C@H](c1ccnc(Nc2nc3ccc(-c4cc(N(C)C)ncn4)cc3[nH]2)c1)N1CCN(C(=O)CC(F)(F)F)CC1,CDK7,"cell-free assay, competition with immobilised ligand",0.1 µM,remaining binding,93%
CCCCNc1ncc2c(-c3ccc(F)cc3)nn(C[C@H]3CC[C@H](N)CC3)c2n1,CDK7,"target engagement in cells, inhibitor, chemoproteomics",20 mM,inhibition,31.5%
O=c1cc(-c2ccccc2)oc2cc(O)cc(O)c12,CDK7 with cyclin H,"enzyme activity, inhibitor, ADP detection",10 µM,inhibition,58.8%
O=C1NC(=O)c2cc(Nc3ccc(F)cc3)c(Nc3ccc(F)cc3)cc21,CDK7 with cyclin H,cell-free assay,0.5 µM,remaining signal,100%
Cc1ccc(Nc2nccc(N(C)c3ccc4c(C)n(C)nc4c3)n2)cc1S(N)(=O)=O,CDK7 with cyclin H,"enzyme activity, inhibitor",0.3 µM,inhibition,8%
O=C(Nc1cnn(-c2csc(C(=O)NC3COC3)c2)c1)Nc1ccccc1Cl,CDK7 with cyclin H,"enzyme activity, inhibitor",5 µM,remaining activity,99.7%
O=C1C[C@@H](c2ccc(O)c(O[C@@H]3O[C@H](CO)[C@@H](O)[C@H](O)[C@H]3O)c2)Oc2cc(O[C@@H]3O[C@H](CO)[C@@H](O)[C@H](O)[C@H]3O)ccc21,CDK7 with cyclin H,"enzyme activity, inhibitor, ADP detection",10 µM,inhibition,36.6%
CN(c1ccnc(CNc2nc(Nc3ccc4c(c3)CC(=O)N4)ncc2C(F)(F)F)n1)S(C)(=O)=O,CDK7,"cell-free assay, competition with immobilised ligand",1 µM,remaining binding,3.5%
Cc1cc(=O)c2c(O)cc(O)cc2o1,CDK7 with cyclin H,"enzyme activity, inhibitor, ADP detection",10 µM,inhibition,29.4%
COc1cc2ncnc(Nc3ccc(F)c(Cl)c3)c2cc1OCCCN1CCOCC1,CDK7 with cyclin H,cell-free assay,0.5 µM,remaining signal,105%
CNC(=O)c1ccc(Nc2ncc(C(F)(F)F)c(NCc3nccnc3N(C)S(C)(=O)=O)n2)cc1,CDK7,"cell-free assay, competition with immobilised ligand",0.1 µM,remaining binding,59%
Cc1cc(NC(=O)c2cccc3cc(-c4cccc5[nH]nc(N)c45)ccc23)ccc1F,CDK7,"enzyme activity, inhibitor",0.1 µM,activity vs control,117%
Cc1nc(Cc2cccc(C(F)(F)F)c2)sc1-c1ccc(C(N)=O)nc1,CDK7,"cell-free assay, competition with immobilised ligand",1 µM,remaining binding,90%
CCCCCC[C@@H](C)/C=C(C)/C=C/C(=O)N[C@H]1CC2(O[C@H]1O)[C@@H]1O[C@@H]1C(=O)[C@@H]1O[C@@H]12 (some centres unmarked),CDK7 with cyclin H,"enzyme activity, inhibitor, ADP detection",10 µM,inhibition,-18.5%
CO[C@@H](C)c1c(Nc2ccc([C@@H](N(C)C(=O)C3CCS(=O)(=O)CC3)C(F)(F)F)cc2)cnc2cc(Cl)nn12,CDK7,"cell-free assay, competition with immobilised ligand",1 µM,remaining binding,100%
COC(=O)C1=CO[C@@H](C)[C@H]2CN3CCc4c([nH]c5ccccc45)[C@@H]3C[C@H]12,CDK7 with cyclin H,"enzyme activity, inhibitor, ADP detection",10 µM,inhibition,-41.8%
O=C(NCc1ncc(C(F)(F)F)cc1Cl)c1ccc2c(c1)C1(CCS(=O)(=O)CC1)[C@@H](C1CC1)N2S(=O)(=O)c1ccc(F)cc1,CDK7,"cell-free assay, competition with immobilised ligand",1 µM,remaining binding,56%
COc1cc(-c2cc(-c3ccc(N4CCNCC4)cc3)cnc2C)cc(OC)c1OC,CDK7,"enzyme activity, inhibitor",0.1 µM,inhibition,0%
C[C@H](c1ccc(F)cc1)N(Cc1cccc(C(=O)O)c1)C(=O)c1cnc2ccccc2c1,CDK7,"cell-free assay, competition with immobilised ligand",1 µM,remaining binding,100%
CCN(CC)c1ccc(C2=NNC(=O)CC2C)cc1[N+](=O)[O-] (centres unmarked),CDK7,"enzyme activity, inhibitor",10 µM,remaining activity,96%
